Measured values from ChEMBL document CHEMBL1773035, “SHAFTS: a hybrid approach for 3D molecular similarity calculation. 2. Prospective case study in the discovery of diverse p90 ribosomal S6 protein kinase 2 inhibitors to suppress cell migration” (J Med Chem, 2011).
Blank lines part the entries; values can stand above or below the compound they belong to. Active and inactive are the calls of the source. The calls are words filed in the database; no cut-off is given here.

Assays:
MDA-MB-231 [1] = assay: Antiproliferative activity against human MDA-MB-231 cells over expressing RSK2 at 100 uM after 48 hrs by MTT assay; type: functional; conditions: MDA-MB-231, 48 h
Method in brief: (§1)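 Formazan dissolved in DMSO, absorbance read at 570 nm. Inhibition = (1 − A570 compound/A570 control)×100. Screening concentration 100 μM (control 10 μM). IC50 from curves, ≥3 independent tests, attempted when inhibition at 100 μM exceeded 40%.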

MCF7 [2] = assay: Antiproliferative activity against human MCF7 cells over expressing RSK2 at 100 uM after 48 hrs by MTT assay; type: functional; conditions: MCF7, 48 h; method in brief: as §1
HCT-116 [3] = assay: Antiproliferative activity against human HCT116 cells over expressing RSK2 at 100 uM after 48 hrs by MTT assay; type: functional; conditions: HCT-116, 48 h; method in brief: as §1
[4] = biological target: T1, Ribosomal protein S6 kinase alpha-3 (Homo sapiens, UniProt P51812); assay: Inhibition of RSK2 after 60 mins
T1 sequence (P51812 whole entry): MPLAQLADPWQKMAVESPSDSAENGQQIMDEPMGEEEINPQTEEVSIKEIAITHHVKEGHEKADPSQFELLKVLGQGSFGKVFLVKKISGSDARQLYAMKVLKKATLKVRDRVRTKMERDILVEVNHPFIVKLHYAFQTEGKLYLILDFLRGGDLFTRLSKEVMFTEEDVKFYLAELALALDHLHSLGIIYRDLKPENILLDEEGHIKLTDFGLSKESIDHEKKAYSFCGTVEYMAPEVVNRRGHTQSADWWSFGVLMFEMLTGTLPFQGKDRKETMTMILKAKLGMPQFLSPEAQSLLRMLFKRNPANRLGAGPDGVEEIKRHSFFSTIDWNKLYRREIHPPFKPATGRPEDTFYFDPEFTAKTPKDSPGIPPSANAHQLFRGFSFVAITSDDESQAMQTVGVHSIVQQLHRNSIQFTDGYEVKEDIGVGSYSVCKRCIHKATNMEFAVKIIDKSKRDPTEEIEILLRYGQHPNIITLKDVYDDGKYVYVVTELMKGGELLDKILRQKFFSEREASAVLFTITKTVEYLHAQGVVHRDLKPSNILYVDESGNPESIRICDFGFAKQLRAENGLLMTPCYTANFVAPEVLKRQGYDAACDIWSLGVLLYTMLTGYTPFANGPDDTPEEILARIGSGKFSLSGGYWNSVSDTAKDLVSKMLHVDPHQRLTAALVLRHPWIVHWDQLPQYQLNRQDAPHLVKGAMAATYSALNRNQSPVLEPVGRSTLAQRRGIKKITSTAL
Method in brief: (§2)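 Recombinant RSK2 (20 ng) preincubated 20 min at room temperature with compound in HEPES pH 7.4 buffer (MgCl2, EGTA, Tween 20, BGG) with 25 μM S6 peptide; started with ATP (10 μM final), 60 min at room temperature. ADP Quest fluorescence read at ex 530/em 590 nm. IC50 from curves of ≥3 independent tests, measured when inhibition at 10 μM exceeded 30%.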

[5] = biological target: Ribosomal protein S6 kinase alpha-5 (Homo sapiens) (UniProt O75582); conditions: 1 uM
Ribosomal protein S6 kinase alpha-5 (Homo sapiens), sequence (O75582 whole entry, looked up): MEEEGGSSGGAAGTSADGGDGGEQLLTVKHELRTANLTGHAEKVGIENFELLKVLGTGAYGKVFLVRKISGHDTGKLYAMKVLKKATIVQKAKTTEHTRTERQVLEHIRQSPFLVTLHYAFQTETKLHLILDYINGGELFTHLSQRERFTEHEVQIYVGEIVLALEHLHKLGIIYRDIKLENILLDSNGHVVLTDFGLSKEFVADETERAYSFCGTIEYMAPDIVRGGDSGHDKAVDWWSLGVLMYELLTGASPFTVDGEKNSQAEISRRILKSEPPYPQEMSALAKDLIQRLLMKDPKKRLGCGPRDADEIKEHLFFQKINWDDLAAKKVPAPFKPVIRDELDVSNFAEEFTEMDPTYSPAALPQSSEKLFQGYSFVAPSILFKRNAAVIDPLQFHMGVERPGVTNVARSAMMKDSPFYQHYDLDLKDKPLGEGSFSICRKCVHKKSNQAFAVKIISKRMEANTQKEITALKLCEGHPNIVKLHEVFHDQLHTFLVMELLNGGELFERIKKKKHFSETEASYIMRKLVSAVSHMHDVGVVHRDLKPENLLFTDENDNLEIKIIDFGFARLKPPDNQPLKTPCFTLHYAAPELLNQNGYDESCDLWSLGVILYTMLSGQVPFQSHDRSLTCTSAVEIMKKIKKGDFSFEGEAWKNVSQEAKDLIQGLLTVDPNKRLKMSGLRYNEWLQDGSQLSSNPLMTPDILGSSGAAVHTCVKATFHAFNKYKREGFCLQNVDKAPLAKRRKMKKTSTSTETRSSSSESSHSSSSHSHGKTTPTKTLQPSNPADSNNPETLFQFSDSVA

[6] = biological target: Protein kinase C alpha type (Homo sapiens) (UniProt P17252); assay: Inhibition of PKCalpha at 1 uM
[7] = biological target: Mitogen-activated protein kinase 14 (Homo sapiens) (UniProt Q16539); assay: Inhibition of p38alpha at 1 uM
Mitogen-activated protein kinase 14 (Homo sapiens), sequence (Q16539 whole entry): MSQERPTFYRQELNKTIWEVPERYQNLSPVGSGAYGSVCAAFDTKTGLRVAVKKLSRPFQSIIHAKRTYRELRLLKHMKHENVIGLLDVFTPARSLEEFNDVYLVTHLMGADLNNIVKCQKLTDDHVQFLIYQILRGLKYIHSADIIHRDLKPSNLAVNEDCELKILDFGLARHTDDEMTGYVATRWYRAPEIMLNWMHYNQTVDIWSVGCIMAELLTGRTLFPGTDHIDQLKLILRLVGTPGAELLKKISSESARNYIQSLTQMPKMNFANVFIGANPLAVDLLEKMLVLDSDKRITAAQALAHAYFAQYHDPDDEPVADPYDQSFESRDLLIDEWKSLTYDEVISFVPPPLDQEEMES

MDA-MB-231 [8] = assay: Antiproliferative activity against human MDA-MB-231 cells over expressing RSK2 at 10 uM after 48 hrs by MTT assay; type: functional; conditions: MDA-MB-231, 48 h
MCF7 [9] = assay: Antiproliferative activity against human MCF7 cells over expressing RSK2 after 48 hrs by MTT assay; type: functional, cell-based; conditions: MCF7, 48 h; method in brief: as §1
[10] = biological target: 3-phosphoinositide-dependent protein kinase 1 (Homo sapiens) (UniProt O15530); assay: Inhibition of PDK1 at 1 uM
[11] = biological target: Proto-oncogene tyrosine-protein kinase Src (Homo sapiens) (UniProt P12931); assay: Inhibition of c-Src at 10 uM by ELISA based method
Method in brief: (§3)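 Tyrosine kinase profiling by ELISA-based method, ATP at Km for each enzyme; percent inhibition at 10 μM, mean of at least two independent tests.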

[12] = biological target: T1, Ribosomal protein S6 kinase alpha-3; conditions: 1 uM
MDA-MB-231 [13] = assay: Antiproliferative activity against human MDA-MB-231 cells over expressing RSK2 after 48 hrs by MTT assay; type: functional, cell-based; conditions: MDA-MB-231, 48 h; method in brief: as §1
[14] = biological target: Platelet-derived growth factor receptor beta (Homo sapiens) (UniProt P09619); assay: Inhibition of PDGFRbeta at 10 uM by ELISA based method; method in brief: as §3
[15] = biological target: Mast/stem cell growth factor receptor Kit (Homo sapiens) (UniProt P10721); assay: Inhibition of c-Kit at 10 uM by ELISA based method; method in brief: as §3
[16] = biological target: Ribosomal protein S6 kinase beta-1 (Homo sapiens) (UniProt P23443); assay: Inhibition of p70S6K at 1 uM
Ribosomal protein S6 kinase beta-1 (Homo sapiens), sequence (P23443 whole entry, looked up): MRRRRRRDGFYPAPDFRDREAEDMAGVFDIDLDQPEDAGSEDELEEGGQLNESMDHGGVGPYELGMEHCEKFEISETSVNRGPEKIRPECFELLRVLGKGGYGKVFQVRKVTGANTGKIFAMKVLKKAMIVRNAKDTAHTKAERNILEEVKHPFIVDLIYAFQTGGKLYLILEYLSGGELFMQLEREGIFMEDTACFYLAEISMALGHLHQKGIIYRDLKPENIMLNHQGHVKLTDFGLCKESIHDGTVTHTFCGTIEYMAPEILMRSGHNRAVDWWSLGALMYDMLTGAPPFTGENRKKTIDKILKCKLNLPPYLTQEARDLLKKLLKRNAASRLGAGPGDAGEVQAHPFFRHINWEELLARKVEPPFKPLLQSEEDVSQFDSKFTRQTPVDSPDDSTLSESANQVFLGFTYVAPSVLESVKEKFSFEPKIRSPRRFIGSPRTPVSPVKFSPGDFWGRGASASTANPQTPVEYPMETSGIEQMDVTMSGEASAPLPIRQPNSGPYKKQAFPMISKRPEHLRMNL

[17] = biological target: Proto-oncogene tyrosine-protein kinase receptor Ret (Homo sapiens) (UniProt P07949); assay: Inhibition of RET at 10 uM by ELISA based method; method in brief: as §3
Proto-oncogene tyrosine-protein kinase receptor Ret (Homo sapiens), sequence (P07949 whole entry): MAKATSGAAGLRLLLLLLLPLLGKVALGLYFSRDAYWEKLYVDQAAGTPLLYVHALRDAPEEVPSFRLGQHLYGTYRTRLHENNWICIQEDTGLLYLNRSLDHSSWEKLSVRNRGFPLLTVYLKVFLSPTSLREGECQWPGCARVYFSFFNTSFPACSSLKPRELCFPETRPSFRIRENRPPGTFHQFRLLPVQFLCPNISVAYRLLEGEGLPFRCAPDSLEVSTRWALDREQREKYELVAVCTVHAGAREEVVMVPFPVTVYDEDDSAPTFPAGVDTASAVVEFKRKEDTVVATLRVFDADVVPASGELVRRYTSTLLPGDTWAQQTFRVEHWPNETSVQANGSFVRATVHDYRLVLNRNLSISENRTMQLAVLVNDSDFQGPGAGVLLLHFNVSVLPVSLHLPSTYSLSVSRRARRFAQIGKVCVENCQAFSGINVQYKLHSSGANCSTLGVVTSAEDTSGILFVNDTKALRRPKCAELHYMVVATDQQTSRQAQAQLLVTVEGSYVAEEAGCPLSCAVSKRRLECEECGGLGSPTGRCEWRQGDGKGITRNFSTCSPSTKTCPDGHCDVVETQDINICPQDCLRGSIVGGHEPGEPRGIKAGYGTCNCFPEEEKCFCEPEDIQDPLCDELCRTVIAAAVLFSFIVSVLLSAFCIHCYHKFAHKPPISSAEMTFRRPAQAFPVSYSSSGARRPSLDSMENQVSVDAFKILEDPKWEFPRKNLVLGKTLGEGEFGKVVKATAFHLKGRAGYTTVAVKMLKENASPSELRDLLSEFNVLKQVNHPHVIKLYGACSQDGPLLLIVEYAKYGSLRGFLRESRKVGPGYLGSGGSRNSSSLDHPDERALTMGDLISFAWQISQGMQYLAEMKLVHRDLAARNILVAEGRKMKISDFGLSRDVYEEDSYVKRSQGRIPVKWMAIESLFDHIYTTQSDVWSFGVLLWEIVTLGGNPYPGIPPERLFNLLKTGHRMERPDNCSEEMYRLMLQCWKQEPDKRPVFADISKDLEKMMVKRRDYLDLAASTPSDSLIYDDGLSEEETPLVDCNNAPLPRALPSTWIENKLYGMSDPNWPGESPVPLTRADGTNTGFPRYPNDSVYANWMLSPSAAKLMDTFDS

[18] = biological target: Tyrosine-protein kinase ABL1 (Homo sapiens) (UniProt P00519); assay: Inhibition of ABL at 10 uM by ELISA based method; method in brief: as §3
[19] = biological target: Mitogen-activated protein kinase 1 (Homo sapiens) (UniProt P28482); assay: Inhibition of ERK2 at 1 uM
[20] = biological target: Mitogen-activated protein kinase 8 (Homo sapiens) (UniProt P45983); assay: Inhibition of JNK1 at 1 uM
MCF7 [21] = assay: Antiproliferative activity against human MCF7 cells over expressing RSK2 at 10 uM after 48 hrs by MTT assay; type: functional; conditions: MCF7, 48 h
[22] = biological target: Platelet-derived growth factor receptor alpha (Homo sapiens) (UniProt P16234); assay: Inhibition of PDGFRalpha at 10 uM by ELISA based method; method in brief: as §3
[23] = biological target: Vascular endothelial growth factor receptor 1 (Homo sapiens) (UniProt P17948); assay: Inhibition of Flt1 at 10 uM by ELISA based method; method in brief: as §3
[24] = biological target: Vascular endothelial growth factor receptor 2 (Homo sapiens) (UniProt P35968); assay: Inhibition of KDR at 10 uM by ELISA based method; method in brief: as §3
Vascular endothelial growth factor receptor 2 (Homo sapiens), sequence (P35968 whole entry): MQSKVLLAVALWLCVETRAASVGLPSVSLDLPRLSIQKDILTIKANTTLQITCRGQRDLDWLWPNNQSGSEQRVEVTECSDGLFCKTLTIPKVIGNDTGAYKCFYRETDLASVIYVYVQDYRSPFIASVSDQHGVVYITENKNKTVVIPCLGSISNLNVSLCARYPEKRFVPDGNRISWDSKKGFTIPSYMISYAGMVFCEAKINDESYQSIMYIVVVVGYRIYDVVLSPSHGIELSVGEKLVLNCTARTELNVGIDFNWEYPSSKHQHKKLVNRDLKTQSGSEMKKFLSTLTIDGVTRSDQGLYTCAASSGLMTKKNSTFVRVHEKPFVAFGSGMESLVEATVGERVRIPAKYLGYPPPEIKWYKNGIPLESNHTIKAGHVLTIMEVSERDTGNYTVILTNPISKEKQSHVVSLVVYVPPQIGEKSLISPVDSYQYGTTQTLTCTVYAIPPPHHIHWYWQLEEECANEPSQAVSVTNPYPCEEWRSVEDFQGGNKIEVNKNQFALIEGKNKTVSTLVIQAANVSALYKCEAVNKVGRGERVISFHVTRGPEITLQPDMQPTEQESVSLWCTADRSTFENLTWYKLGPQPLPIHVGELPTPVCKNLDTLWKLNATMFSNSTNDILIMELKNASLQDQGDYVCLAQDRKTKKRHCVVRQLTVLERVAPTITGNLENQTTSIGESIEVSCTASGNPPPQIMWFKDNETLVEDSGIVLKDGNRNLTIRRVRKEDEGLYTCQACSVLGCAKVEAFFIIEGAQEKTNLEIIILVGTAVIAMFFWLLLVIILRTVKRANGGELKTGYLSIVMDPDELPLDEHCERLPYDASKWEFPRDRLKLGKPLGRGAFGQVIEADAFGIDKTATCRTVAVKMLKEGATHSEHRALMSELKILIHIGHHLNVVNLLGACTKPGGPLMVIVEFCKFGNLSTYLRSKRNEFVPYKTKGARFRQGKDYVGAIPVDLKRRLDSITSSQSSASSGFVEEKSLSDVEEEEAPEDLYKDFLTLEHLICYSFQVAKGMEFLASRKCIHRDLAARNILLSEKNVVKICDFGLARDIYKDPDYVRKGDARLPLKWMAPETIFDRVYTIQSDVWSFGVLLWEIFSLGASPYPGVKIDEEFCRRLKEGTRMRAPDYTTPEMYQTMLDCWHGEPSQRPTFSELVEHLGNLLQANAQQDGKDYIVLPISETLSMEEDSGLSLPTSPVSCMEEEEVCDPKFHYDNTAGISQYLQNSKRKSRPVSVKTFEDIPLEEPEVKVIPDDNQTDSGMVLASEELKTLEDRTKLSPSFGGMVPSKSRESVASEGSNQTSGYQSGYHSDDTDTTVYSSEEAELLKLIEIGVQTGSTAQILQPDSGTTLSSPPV

HCT-116 [25] = assay: Antiproliferative activity against human HCT116 cells over expressing RSK2 after 48 hrs by MTT assay; type: functional, cell-based; conditions: HCT-116, 48 h; method in brief: as §1
[26] = biological target: Epidermal growth factor receptor (Homo sapiens) (UniProt P00533); assay: Inhibition of EGFR at 10 uM by ELISA based method; method in brief: as §3
[27] = biological target: Fibroblast growth factor receptor 1 (Homo sapiens) (UniProt P11362); assay: Inhibition of FGFR1 at 10 uM by ELISA based method; method in brief: as §3
HCT-116 [28] = assay: Antiproliferative activity against human HCT116 cells over expressing RSK2 at 10 uM after 48 hrs by MTT assay; type: functional; conditions: HCT-116, 48 h
[29] = biological target: Ephrin type-A receptor 2 (Homo sapiens) (UniProt P29317); assay: Inhibition of EPHA2 at 10 uM by ELISA based method; method in brief: as §3
[30] = biological target: Mitogen-activated protein kinase 3 (Homo sapiens) (UniProt P27361); assay: Inhibition of ERK1 at 10 uM
Method in brief: (§4)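 Serine/threonine kinase profiling by an outside contract service following manufacturer protocols, ATP at Km for each enzyme; percent inhibition at 10 μM.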

MDA-MB-231 [31] = assay: Antimigratory activity against human MDA-MB-231 cells at 5 uM after 48 hrs by wound-healing assay; type: functional, cell-based
Method in brief: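 MDA-MB-231 grown 24 h to confluence in six-well plates, monolayer scratched with a pipet tip, washed, then kept in serum-free DMEM with compound (0.5 and 5 μM) for 48 h; migration photographed by phase-contrast microscopy at 0 and 48 h.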

[32] = biological target: Glycogen synthase kinase-3 alpha (Homo sapiens) (UniProt P49840); assay: Inhibition of GSK3alpha at 10 uM; method in brief: as §4
[33] = biological target: T1, Ribosomal protein S6 kinase alpha-3; assay: Inhibition of RSK2 at 10 uM; method in brief: as §2
[34] = biological target: Mitogen-activated protein kinase 9 (Homo sapiens) (UniProt P45984); assay: Inhibition of JNK2 at 10 uM; method in brief: as §4
[35] = biological target: Mitogen-activated protein kinase 14 (Homo sapiens) (UniProt Q16539); assay: Inhibition of p38alpha at 10 uM; method in brief: as §4
[36] = biological target: Ribosomal protein S6 kinase alpha-5 (Homo sapiens) (UniProt O75582); assay: Inhibition of MSK1 at 10 uM; method in brief: as §4
[37] = biological target: RAC-alpha serine/threonine-protein kinase (Homo sapiens) (UniProt P31749); assay: Inhibition of AKT1 at 10 uM; method in brief: as §4
[38] = biological target: Ribosomal protein S6 kinase beta-1 (Homo sapiens) (UniProt P23443); assay: Inhibition of p70S6K at 10 uM; method in brief: as §4
[39] = biological target: Protein kinase C alpha type (Homo sapiens) (UniProt P17252); assay: Inhibition of PKCalpha at 10 uM; method in brief: as §4
[40] = biological target: Serine/threonine-protein kinase pim-1 (Homo sapiens) (UniProt P11309); assay: Inhibition of PIM1 at 10 uM; method in brief: as §4

IC50 [4]: 3470 nM
SMILES: O=C(O)c1ccc(/N=N/c2ccc(O)c3ncccc23)cc1
inhibition at 100 µM (MDA-MB-231 [1]): 22.2% | inhibition at 100 µM (MCF7 [2]): 36.7% | inhibition at 100 µM (HCT-116 [3]): 28.4%

inhibition [5]: 98% | inhibition [6]: 97% | inhibition [7]: 16% | IC50 (MCF7 [9]): 1960 nM | inhibition [10]: 16% | inhibition [11]: 37.4% | inhibition [12]: 98% | IC50 (MDA-MB-231 [13]): 1770 nM | inhibition [14]: 32.4% | inhibition [15]: 58% | inhibition [16]: 94% | inhibition [17]: 71.8% | inhibition [18]: 37.9% | inhibition [19]: 3% | inhibition [20]: 5% | inhibition [22]: 32.6% | inhibition [23]: 73.2% | inhibition [24]: 74.4% | IC50 (HCT-116 [25]): 840 nM | inhibition [26]: 36.6% | inhibition [27]: 61.2% | inhibition [29]: 70.7% | IC50 [4]: 10 nM
SMILES: Cn1cc(C2=C(c3cn(CCCSC(=N)N)c4ccccc34)C(=O)NC2=O)c2ccccc21 [BISINDOLYLMALEIMIDE IX]
inhibition at 10 µM (MDA-MB-231 [8]): 97.1% | inhibition at 10 µM (MCF7 [21]): 95.3% | inhibition at 10 µM (HCT-116 [28]): 95.2%

IC50 [4]: 1060 nM
SMILES: Cc1cc(N)cc2[nH]c(-c3ccccc3)nc12
inhibition at 100 µM (MDA-MB-231 [1]): 45.8% | inhibition at 100 µM (MCF7 [2]): 21.3% | inhibition at 100 µM (HCT-116 [3]): 32.6%

inhibition [30]: -4.4% | inhibition [32]: 3.5% | inhibition [33]: 95.5% | inhibition [34]: -1.4% | inhibition [35]: 2.7% | inhibition [36]: 3.1% | IC50 (MCF7 [9]): 25500 nM | inhibition [11]: 8.2% | inhibition [37]: -2.5% | inhibition [38]: 6.2% | IC50 (MDA-MB-231 [13]): 16100 nM | inhibition [14]: 62.8% | inhibition [15]: 11.5% | inhibition [17]: 0.6% | inhibition [18]: 7.4% | inhibition [39]: -0.4% | inhibition [22]: 1.4% | inhibition [23]: 12.5% | inhibition [24]: 21.9% | inhibition [40]: 86.8% | IC50 (HCT-116 [25]): 30200 nM | inhibition [26]: 44.9% | inhibition [27]: 15.5% | inhibition [29]: 24%
SMILES: Cc1c(N)ccc2[nH]c(-c3ccc(N)cc3)nc12
Activity (MDA-MB-231 [31]): Active | inhibition at 100 µM (MDA-MB-231 [1]): 89.2% | inhibition at 100 µM (MCF7 [2]): 98.3% | inhibition at 100 µM (HCT-116 [3]): 89.6%

IC50 [4]: 2880 nM
SMILES: Clc1ccc2c(c1)SNC(c1ccccc1)=N2
inhibition at 100 µM (MDA-MB-231 [1]): 0% | inhibition at 100 µM (MCF7 [2]): 3.6% | inhibition at 100 µM (HCT-116 [3]): 6.5%

IC50 (MCF7 [9]): > 100000 nM | IC50 (MDA-MB-231 [13]): > 100000 nM | IC50 (HCT-116 [25]): > 100000 nM | IC50 [4]: 1380 nM
SMILES: Cc1ccc2nc(-c3cc(N)cc(C)c3O)oc2c1
inhibition at 100 µM (MDA-MB-231 [1]): 54.7% | inhibition at 100 µM (MCF7 [2]): 45.1% | inhibition at 100 µM (HCT-116 [3]): 44.2%

IC50 [4]: 7040 nM
SMILES: N#Cc1nc(/N=N/c2ccccc2)[nH]c1O
inhibition at 100 µM (MDA-MB-231 [1]): 12.1% | inhibition at 100 µM (MCF7 [2]): 0% | inhibition at 100 µM (HCT-116 [3]): 4.8%

IC50 [4]: 15100 nM
SMILES: Cc1c(O)ccc(/N=N/c2ccc(S(=O)(=O)O)cc2)c1C

IC50 [4]: 320 nM
SMILES: Cc1c(N)ccc2nc(-c3ccc(N)cc3)[nH]c12
